Legend:
Enterovirus A71 [1] = assay: Antiviral activity against Enterovirus A71 Laos2011 HFMD18T infected in human RD cells assessed as reduction in viral replication incubated for 72 hrs by RT-qPCR analysis; assay type: functional, organism-based; details: Enterovirus A
Enterovirus A71 [2] = assay: Antiviral activity against Enterovirus A71 Laos2011 HFMD18T infected in human MRC5 cells assessed as reduction in viral replication incubated for 72 hrs by RT-qPCR analysis; assay type: functional, organism-based; details: Enterovirus A, MRC5, 72 h
[3] = Cytotoxicity against human RD cells; assay type: toxicity, cell-based
In short: (§1)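 CC50 was measured in parallel on compound-treated uninfected cells, run alongside the antiviral assay. Cells were seeded one day ahead in assay medium with 2.5 % FBS (RD at 50000 cells/well) and held at 37 °C, 5 % CO2; MRC-5 were grown in BME with 10 % FBS. Compounds were added as eight ½ dilutions. CC50 came from nonlinear regression (log(inhibitor) vs response, variable slope, three parameters); median ± std of two independent experiments.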

[4] = Selectivity index, ratio of CC50 for cytotoxicity against human RD cells to EC50 for antiviral activity against Enterovirus A71 infected in human RD cells
[5] = Selectivity index, ratio of CC50 for cytotoxicity against human MRC5 cells to EC50 for antiviral activity against Enterovirus A71 infected in human MRC5 cells; assay type: toxicity, cell-based; details: read-out: Selectivity Index
[6] = Cytotoxicity against human MRC5 cells; assay type: toxicity, cell-based; in short: as §1
[7] = Selectivity index, ratio of CC50 for cytotoxicity against human MRC5 cells to EC50 for antiviral activity against Coxsackievirus A24 UVE/CV-A24/2010/LA/HFMK14 infected in human MRC5 cells; assay type: toxicity, cell-based; details: read-out: Selectivity Index
In short: (§2)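 In MRC-5 cells, SI = CC50/EC50. EC50 comes from the 3-day RT-qPCR viral RNA inhibition assay with eight ½ dilutions. CC50 was measured in parallel on compound-treated uninfected MRC-5 cells. Both values derived by nonlinear regression (three-parameter, variable slope); two independent experiments.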

Coxsackievirus = assay: Antiviral activity against Coxsackievirus A24 UVE/CV-A24/2010/LA/HFMK14 infected in human MRC5 cells assessed as […]; assay type: functional, organism-based; details: UVE/CV-A24/2010/LA/HFMK14, MRC5
Human echovirus 30 = assay: Antiviral activity against Echovirus 30 strain UVE/E-30/2013/FR/4-MRS2013 infected in human MRC5 cells assessed as […]; assay type: functional, organism-based, Echovirus E30; details: Enterovirus B, UVE/E-30/2013/FR/4-MRS2013, MRC5
In short: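 MRC-5 cells seeded the day before infection in assay medium with 2.5 % FBS. After 24 h, compounds added as eight ½ dilutions, then virus added. On day 3 post-infection, supernatant harvested and viral RNA quantified by RT-qPCR (pan-enterovirus probe/primers, synthetic RNA standard curve). Inhibition calculated relative to four virus control wells per plate. EC50 obtained by nonlinear regression (log(inhibitor) vs response, variable slope, three parameters); two independent experiments.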

[8] = Cytotoxicity against Chinese hamster CHO cells
[9] = Selectivity index, ratio of CC50 for cytotoxicity against human MRC5 cells to EC50 for antiviral activity against Echovirus 30 strain UVE/E-30/2013/FR/4-MRS2013 infected in human MRC5 cells; assay type: toxicity, cell-based; details: read-out: Selectivity Index; in short: as §2
Enterovirus A71 [10] = assay: Antiviral activity against Enterovirus A71 Laos2011 HFMD18T infected in human RD cells assessed as inhibition of viral RNA measured per ml of supernatant at 10 uM pretreated 1 hr before infection measured after 72 hrs; assay type: functional; details: Enterovirus A
Enterovirus A71 [11] = assay: Antiviral activity against Enterovirus A71 Laos2011 HFMD18T infected in human RD cells assessed as RNA copies measured per ml of supernatant at 10 uM treated 1 hr post infection measured after 72 hrs
Enterovirus A71 [12] = assay: Antiviral activity against Enterovirus A71 Laos2011 HFMD18T infected in human RD cells assessed as RNA copies measured per ml of supernatant at 10 uM treated 4 hr post infection measured after 72 hrs; assay type: functional
Enterovirus A71 [13] = assay: Antiviral activity against Enterovirus A71 Laos2011 HFMD18T infected in human RD cells assessed as inhibition of viral RNA copies measured per ml of supernatant at 10 uM treated 4 hr post infection measured after 72 hrs; assay type: functional; details: Enterovirus A
Enterovirus A71 [14] = assay: Antiviral activity against Enterovirus A71 Laos2011 HFMD18T infected in human RD cells assessed as inhibition of viral RNA copies measured per ml of supernatant at 10 uM measured after 72 hrs; details: Enterovirus A
Enterovirus A71 [15] = assay: Antiviral activity against Enterovirus A71 Laos2011 HFMD18T infected in human RD cells assessed as RNA copies measured per ml of supernatant at 10 uM treated at time of infection measured after 72 hrs; assay type: functional
Enterovirus A71 [16] = assay: Antiviral activity against Enterovirus A71 Laos2011 HFMD18T infected in human RD cells assessed as RNA copies measured per ml of supernatant at 10 uM pretreated 1 hr before infection measured after 72 hrs relative to control; assay type: functional
Enterovirus A71 [17] = assay: Antiviral activity against Enterovirus A71 Laos2011 HFMD18T infected in human RD cells assessed as inhibition of viral RNA copies measured per ml of supernatant at 10 uM treated at time of infection measured after 72 hrs; assay type: functional; details: Enterovirus A

Compound	EC50 (Enterovirus A71 [1]) [µM]	EC50 (Enterovirus A71 [2]) [µM]	CC50 [3] [µM]	selectivity ratio [4]	also measured
Cn1cc(-c2ccc(SCc3ccc(-n4cncn4)cc3)nc2)cn1	4.38	0.57			
CN(C)c1ncc(-c2ccc(CSc3ccc(-c4ccc(CO)cc4)cn3)cc2)cn1	> 40				
OCc1ccc(-c2ccc(SCc3ccc(-c4cnc(N5CCOCC5)nc4)cc3)nc2)cc1	> 40				
c1ccc2c(-c3ccc(SCc4ccc(-n5cncn5)cc4)nc3)cccc2c1	> 40				
c1ccc2oc(-c3ccc(SCc4ccc(-n5cncn5)cc4)cc3)cc2c1	> 40				
c1ccc2cc(-c3ccc(SCc4ccc(-n5cncn5)cc4)cc3)ccc2c1	> 40				
CN(C)c1cccc(-c2ccc(CSc3ccc(-c4ccc5ccccc5c4)cn3)cc2)c1	> 40				
COc1ncc(-c2ccc(CSc3ccc(-c4ccc(CO)cc4)cn3)cc2)cn1	> 40				
CCNc1ncc(-c2ccc(CSc3ccc(-c4ccc(CO)cc4)cn3)cc2)cn1	> 40				
Cc1noc(C)c1-c1ccc(CSc2ccc(-c3ccc4ccccc4c3)cn2)cc1	22.3	> 40	> 40	> 1.8	
OCc1cccc(-c2ccc(SCc3ccc(-n4cncn4)cc3)nc2)c1	2.78	22	> 40	> 14	selectivity ratio [5]: > 1.8; CC50 [6]: > 40 µM
c1ccc2cc(-c3ccc(SCc4ccc(-n5cncn5)cc4)nc3)ncc2c1	22.1	> 20	> 40	> 1.8	
OCc1ccc(-c2ccc(SCc3ccc(-n4cncn4)cc3)nc2)cc1					selectivity ratio [5]: > 181; selectivity ratio [7]: > 1.7; EC50 (Coxsackievirus): 23.2 µM; CC50 [6]: > 40 µM; EC50 (Human echovirus 30): > 40 µM
c1ncn(-c2ccc(CSc3ccc(-c4ccc5[nH]ccc5c4)cc3)cc2)n1	> 40				
CN1CCN(c2ncc(-c3ccc(CSc4ccc(-c5ccc(CO)cc5)cn4)cc3)cn2)CC1	> 40				
c1ncn(-c2ccc(CSc3ccc(-c4ccc5cn[nH]c5c4)cc3)cc2)n1	> 40				
O=C1NC(SCc2ccc(-n3cncn3)cc2)=N/C1=C\c1c[nH]c2ccccc12	4.65	> 40	96.3	20.7	CC50 [8]: 33.6 µM
CN(C)c1ccc(-c2ccc(CSc3ccc(-c4ccc5ccccc5c4)cn3)cc2)cc1	> 40				
CCOc1noc2cc(OCCC3CCN(c4ccc(C)nn4)CC3)ccc12 [VAPENDAVIR]			> 63		CC50 [6]: > 20 µM
c1ccc2cc(-c3ccc(SCc4ccc(-n5cncn5)cc4)cc3)ncc2c1	4.3	1.15	30.5	6.62	selectivity ratio [5]: > 25; selectivity ratio [7]: > 32; selectivity ratio [9]: > 100; EC50 (Coxsackievirus): 1.22 µM; CC50 [6]: > 40 µM; CC50 [8]: 31.3 µM; EC50 (Human echovirus 30): 0.41 µM
Cn1cc(-c2ccc(CSc3ccc(-c4ccc5ccccc5c4)cn3)cc2)cn1	12	22.4	> 40	> 3.3	selectivity ratio [5]: > 1.8; CC50 [6]: > 40 µM
c1ccc(Cn2cc(-c3ccc(CSc4ccc(-c5ccc6ccccc6c5)cn4)cc3)cn2)cc1	22.3				
c1ccc2cc(-c3ccc(SCc4ccc(-n5cncn5)cc4)nc3)ccc2c1	1.86	3.25	23.5	15.4	inhibition at 10 µM (Enterovirus A71 [10]): > 90%; Activity (Enterovirus A71 [11]): 1.14 log10/ml; Activity (Enterovirus A71 [12]): 0.7 log10/ml; selectivity ratio [5]: > 12; selectivity ratio [7]: > 40; inhibition at 10 µM (Enterovirus A71 [13]): < 90%; selectivity ratio [9]: > 100; EC50 (Coxsackievirus): 0.99 µM; CC50 [6]: > 40 µM; inhibition at 10 µM (Enterovirus A71 [14]): > 90%; Activity (Enterovirus A71 [15]): 1.25 log10/ml; Activity (Enterovirus A71 [16]): 1.5 log10/ml; CC50 [8]: 43.2 µM; inhibition at 10 µM (Enterovirus A71 [17]): > 90%; EC50 (Human echovirus 30): 0.4 µM
Nc1ncc(-c2ccc(CSc3ccc(-c4ccc(CO)cc4)cn3)cc2)cn1	24.7	< 0.37	44.7	1.81	selectivity ratio [5]: > 54; CC50 [6]: > 20 µM; CC50 [8]: 36.9 µM

Source: ChEMBL document CHEMBL6109076, “Design and synthesis of novel thioether analogs as promising antiviral agents: In vitro activity against enteroviruses of interest” (Eur J Med Chem, 2025)
